Reference: ChEMBL document CHEMBL1156002, “Synthesis, Raman, FT-IR, NMR spectroscopic characterization, antimicrobial activity, cytotoxicity and DNA binding of new mixed aza-oxo-thia macrocyclic compounds” (2009)

Assays:
Format in all cases: functional
Pseudomonas aeruginosa [1] = test: Antibacterial activity against Pseudomonas aeruginosa ATCC 27853 after 24 hrs by broth micro dilution method
Micrococcus luteus [2] = test: Antibacterial activity against Micrococcus luteus La 2971 after 24 hrs by broth micro dilution method
Staphylococcus aureus [3] = test: Antibacterial activity against Staphylococcus aureus ATCC 6538 after 24 hrs by broth micro dilution method
[4] = test system: Mycolicibacterium smegmatis; test: Antibacterial activity against Mycobacterium smegmatis CCM 2067 after 24 hrs by broth micro dilution method
Proteus vulgaris [5] = test: Antibacterial activity against Proteus vulgaris ATCC 8427 after 24 hrs by broth micro dilution method
Escherichia coli [6] = test: Antibacterial activity against Escherichia coli ATCC 11230 after 24 hrs by broth micro dilution method
Listeria monocytogenes [7] = test: Antibacterial activity against Listeria monocytogenes ATCC 15313 after 24 hrs by broth micro dilution method
Klebsiella pneumoniae [8] = test: Antibacterial activity against Klebsiella pneumoniae UC57 after 24 hrs by broth micro dilution method
Bacillus cereus [9] = test: Antibacterial activity against Bacillus cereus ATCC 7064 after 24 hrs by broth micro dilution method
Micrococcus luteus [10] = test: Antibacterial activity against Micrococcus luteus La 2971 at 30 ug after 24 hrs by agar disk diffusion assay; details: La 2971, 24 h, read-out: IZ
Procedure, shortened: (§1)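 Disk diffusion with sterile 6 mm discs loaded with DMSO solutions of the test agents and placed on inoculated agar. Bacteria were pre-grown in Nutrient Broth at 30 °C for 24 h, and plates were incubated at 35 °C for 24 h. Each plate carried a reference antibiotic disc matched to the organism, and a DMSO-only solvent control was run.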

Pseudomonas aeruginosa [11] = test: Antibacterial activity against Pseudomonas aeruginosa ATCC 27853 at 30 ug after 24 hrs by agar disk diffusion assay; details: ATCC 27853, 24 h, read-out: IZ; procedure, shortened: as §1
Listeria monocytogenes [12] = test: Antibacterial activity against Listeria monocytogenes ATCC 15313 at 30 ug after 24 hrs by agar disk diffusion assay; details: ATCC 15313, 24 h, read-out: IZ; procedure, shortened: as §1
Escherichia coli [13] = test: Antibacterial activity against Escherichia coli ATCC 11230 at 30 ug after 24 hrs by agar disk diffusion assay; details: ATCC 11230, 24 h, read-out: IZ
Procedure, shortened: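 Bacteria pre-grown in Nutrient Broth at 30 °C for 24 h. Sterile 6 mm discs loaded with compound solutions freshly made in DMSO were placed on inoculated agar and incubated at 35 °C for 24 h. The medium was supplemented with DMSO as a solvent control, and an appropriate reference antibiotic disc was added to each plate.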

Klebsiella pneumoniae [14] = test: Antibacterial activity against Klebsiella pneumoniae UC57 at 30 ug after 24 hrs by agar disk diffusion assay; details: UC57, 24 h, read-out: IZ; procedure, shortened: as §1
[15] = test system: Mycolicibacterium smegmatis; test: Antibacterial activity against Mycobacterium smegmatis CCM 2067 at 30 ug after 24 hrs by agar disk diffusion assay; details: CCM 2067, 24 h, read-out: IZ; procedure, shortened: as §1
Staphylococcus aureus [16] = test: Antibacterial activity against Staphylococcus aureus ATCC 6538 at 30 ug after 24 hrs by agar disk diffusion assay; details: ATCC 6538, 24 h, read-out: IZ
Procedure, shortened: (§2)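 Sterile 6 mm paper discs were loaded with ligand solution freshly prepared in DMSO and placed on inoculated agar. The inoculum came from broth cultures: bacteria in Nutrient Broth at 30 °C for 24 h, yeasts in Malt Extract Broth for 48 h. Plates were incubated at 35 °C for 24 h (bacteria) or 25 °C for 72 h (yeasts). A DMSO solvent control and a reference antibiotic disc were included on each plate.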

Bacillus cereus [17] = test: Antibacterial activity against Bacillus cereus ATCC 7064 at 30 ug after 24 hrs by agar disk diffusion assay; details: ATCC 7064, 24 h, read-out: IZ; procedure, shortened: as §1
Proteus vulgaris [18] = test: Antibacterial activity against Proteus vulgaris ATCC 8427 at 30 ug after 24 hrs by agar disk diffusion assay; details: ATCC 8427, 24 h, read-out: IZ; procedure, shortened: as §1
Rhodotorula mucilaginosa = test: Antifungal activity against Rhodotorula rubra DSM 70403 at 10 ug after 72 hrs by agar disk diffusion assay; details: DSM 70403, 72 h, read-out: IZ; procedure, shortened: as §2
Debaryomyces hansenii = test: Antifungal activity against Debaryomyces hansenii DSM 70238 at 10 ug after 72 hrs by agar disk diffusion assay; details: DSM 70238, 72 h, read-out: IZ; procedure, shortened: as §2
[19] = test system: Hanseniaspora guilliermondii; test: Antifungal activity against Hanseniaspora guilliermondii DSM 3432 at 10 ug after 72 hrs by agar disk diffusion assay; details: DSM 3432, 72 h, read-out: IZ; procedure, shortened: as §2
Candida albicans = test: Antifungal activity against Candida albicans ATCC 10231 at 10 ug after 72 hrs by agar disk diffusion assay; details: ATCC 10231, 72 h, read-out: IZ; procedure, shortened: as §2
Kluyveromyces marxianus = test: Antifungal activity against Kluyveromyces fragilis NRRL 2415 at 10 ug after 72 hrs by agar disk diffusion assay; details: NRRL 2415, 72 h, read-out: IZ; procedure, shortened: as §2
Staphylococcus aureus [20] = test: Antibacterial activity against Staphylococcus aureus ATCC 6538 at 10 ug after 24 hrs by agar disk diffusion assay; details: ATCC 6538, 24 h, read-out: IZ; procedure, shortened: as §2
Bacillus cereus [21] = test: Antibacterial activity against Bacillus cereus ATCC 7064 at 10 ug after 24 hrs by agar disk diffusion assay; details: ATCC 7064, 24 h, read-out: IZ; procedure, shortened: as §1
Klebsiella pneumoniae [22] = test: Antibacterial activity against Klebsiella pneumoniae UC57 at 10 ug after 24 hrs by agar disk diffusion assay; details: UC57, 24 h, read-out: IZ; procedure, shortened: as §1
Escherichia coli [23] = test: Antibacterial activity against Escherichia coli ATCC 11230 at 10 ug after 24 hrs by agar disk diffusion assay; details: ATCC 11230, 24 h, read-out: IZ; procedure, shortened: as §1
Listeria monocytogenes [24] = test: Antibacterial activity against Listeria monocytogenes ATCC 15313 at 10 ug after 24 hrs by agar disk diffusion assay; details: ATCC 15313, 24 h, read-out: IZ; procedure, shortened: as §1
Pseudomonas aeruginosa [25] = test: Antibacterial activity against Pseudomonas aeruginosa ATCC 27853 at 10 ug after 24 hrs by agar disk diffusion assay; details: ATCC 27853, 24 h, read-out: IZ; procedure, shortened: as §1
Proteus vulgaris [26] = test: Antibacterial activity against Proteus vulgaris ATCC 8427 at 10 ug after 24 hrs by agar disk diffusion assay; details: ATCC 8427, 24 h, read-out: IZ; procedure, shortened: as §1
Micrococcus luteus [27] = test: Antibacterial activity against Micrococcus luteus La 2971 at 10 ug after 24 hrs by agar disk diffusion assay; details: La 2971, 24 h, read-out: IZ; procedure, shortened: as §1
[28] = test system: Mycolicibacterium smegmatis; test: Antibacterial activity against Mycobacterium smegmatis CCM 2067 at 10 ug after 24 hrs by agar disk diffusion assay; details: CCM 2067, 24 h, read-out: IZ; procedure, shortened: as §1
Pseudomonas aeruginosa [29] = test: Antibacterial activity against Pseudomonas aeruginosa ATCC 27853 at 10 IU after 24 hrs by agar disk diffusion assay; procedure, shortened: as §1
Proteus vulgaris [30] = test: Antibacterial activity against Proteus vulgaris ATCC 8427 at 10 IU after 24 hrs by agar disk diffusion assay; procedure, shortened: as §1
Micrococcus luteus [31] = test: Antibacterial activity against Micrococcus luteus La 2971 at 10 IU after 24 hrs by agar disk diffusion assay; procedure, shortened: as §1
Staphylococcus aureus [32] = test: Antibacterial activity against Staphylococcus aureus ATCC 6538 at 10 IU after 24 hrs by agar disk diffusion assay; procedure, shortened: as §1
[33] = test system: Mycolicibacterium smegmatis; test: Antibacterial activity against Mycobacterium smegmatis CCM 2067 at 10 IU after 24 hrs by agar disk diffusion assay; procedure, shortened: as §1
Klebsiella pneumoniae [34] = test: Antibacterial activity against Klebsiella pneumoniae UC57 at 10 IU after 24 hrs by agar disk diffusion assay; procedure, shortened: as §1
Bacillus cereus [35] = test: Antibacterial activity against Bacillus cereus ATCC 7064 at 10 IU after 24 hrs by agar disk diffusion assay; procedure, shortened: as §1
Listeria monocytogenes [36] = test: Antibacterial activity against Listeria monocytogenes ATCC 15313 at 10 IU after 24 hrs by agar disk diffusion assay; procedure, shortened: as §1
Escherichia coli [37] = test: Antibacterial activity against Escherichia coli ATCC 11230 at 10 IU after 24 hrs by agar disk diffusion assay; procedure, shortened: as §1

GENTAMICIN
MIC (Pseudomonas aeruginosa [1]): 6.25 µg/mL | MIC (Micrococcus luteus [2]): 25 µg/mL | MIC (Staphylococcus aureus [3]): 25 µg/mL | MIC [4]: 12.5 µg/mL | MIC (Proteus vulgaris [5]): 6.25 µg/mL | MIC (Escherichia coli [6]): 6.25 µg/mL | MIC (Listeria monocytogenes [7]): 12.5 µg/mL | MIC (Klebsiella pneumoniae [8]): 6.25 µg/mL | MIC (Bacillus cereus [9]): 6.25 µg/mL

CN(C)[C@@H]1C(O)=C(C(N)=O)C(=O)[C@@]2(O)C(O)=C3C(=O)c4c(O)cccc4[C@@](C)(O)[C@H]3C[C@@H]12 [TETRACYCLINE]
zone of inhibition at 30 µg/disc (Micrococcus luteus [10]): 26 mm | zone of inhibition at 30 µg/disc (Pseudomonas aeruginosa [11]): 22 mm | zone of inhibition at 30 µg/disc (Listeria monocytogenes [12]): 28 mm | zone of inhibition at 30 µg/disc (Escherichia coli [13]): 28 mm | zone of inhibition at 30 µg/disc (Klebsiella pneumoniae [14]): 30 mm | zone of inhibition at 30 µg/disc [15]: 24 mm | zone of inhibition at 30 µg/disc (Staphylococcus aureus [16]): 26 mm | zone of inhibition at 30 µg/disc (Bacillus cereus [17]): 34 mm | zone of inhibition at 30 µg/disc (Proteus vulgaris [18]): 25 mm

Clc1ccccc1C(c1ccccc1)(c1ccccc1)n1ccnc1 [CLOTRIMAZOLE]
zone of inhibition at 10 µg/disc (Rhodotorula mucilaginosa): 18 mm | zone of inhibition at 10 µg/disc (Debaryomyces hansenii): 18 mm | zone of inhibition at 10 µg/disc [19]: 22 mm | zone of inhibition at 10 µg/disc (Candida albicans): 16 mm | zone of inhibition at 10 µg/disc (Kluyveromyces marxianus): 15 mm

CC1(C)S[C@@H]2[C@H](NC(=O)[C@H](N)c3ccccc3)C(=O)N2[C@H]1C(=O)O [AMPICILLIN]
zone of inhibition at 10 µg/disc (Staphylococcus aureus [20]): 16 mm | zone of inhibition at 10 µg/disc (Bacillus cereus [21]): 10 mm | zone of inhibition at 10 µg/disc (Klebsiella pneumoniae [22]): 14 mm | zone of inhibition at 10 µg/disc (Escherichia coli [23]): 12 mm | zone of inhibition at 10 µg/disc (Listeria monocytogenes [24]): 12 mm | zone of inhibition at 10 µg/disc (Pseudomonas aeruginosa [25]): 32 mm | zone of inhibition at 10 µg/disc (Proteus vulgaris [26]): 12 mm | zone of inhibition at 10 µg/disc (Micrococcus luteus [27]): 16 mm | zone of inhibition at 10 µg/disc [28]: 21 mm

CC1(C)S[C@@H]2[C@H](NC(=O)Cc3ccccc3)C(=O)N2[C@H]1C(=O)O [PENICILLIN G]
inhibition zone (IZ) (Pseudomonas aeruginosa [29]): 36 mm | inhibition zone (IZ) (Proteus vulgaris [30]): 14 mm | inhibition zone (IZ) (Micrococcus luteus [31]): 10 mm | inhibition zone (IZ) (Staphylococcus aureus [32]): 13 mm | inhibition zone (IZ) [33]: 15 mm | inhibition zone (IZ) (Klebsiella pneumoniae [34]): 18 mm | inhibition zone (IZ) (Bacillus cereus [35]): 8 mm | inhibition zone (IZ) (Listeria monocytogenes [36]): 10 mm | inhibition zone (IZ) (Escherichia coli [37]): 18 mm
